In ChEMBL document CHEMBL1146111, “Factor VIIa inhibitors: chemical optimization, preclinical pharmacokinetics, pharmacodynamics, and efficacy in an arterial baboon thrombosis model” (Bioorg Med Chem Lett, 2006):
Each block holds one molecule with its values, some of them ahead of it.

Tests used:
Coagulation factor VII = molecular target: T1, Coagulation factor VII (Homo sapiens, UniProt P08709); experiment: Binding affinity to F7a/TF complex; type: protein-complex assay
T1 sequence (P08709 whole entry): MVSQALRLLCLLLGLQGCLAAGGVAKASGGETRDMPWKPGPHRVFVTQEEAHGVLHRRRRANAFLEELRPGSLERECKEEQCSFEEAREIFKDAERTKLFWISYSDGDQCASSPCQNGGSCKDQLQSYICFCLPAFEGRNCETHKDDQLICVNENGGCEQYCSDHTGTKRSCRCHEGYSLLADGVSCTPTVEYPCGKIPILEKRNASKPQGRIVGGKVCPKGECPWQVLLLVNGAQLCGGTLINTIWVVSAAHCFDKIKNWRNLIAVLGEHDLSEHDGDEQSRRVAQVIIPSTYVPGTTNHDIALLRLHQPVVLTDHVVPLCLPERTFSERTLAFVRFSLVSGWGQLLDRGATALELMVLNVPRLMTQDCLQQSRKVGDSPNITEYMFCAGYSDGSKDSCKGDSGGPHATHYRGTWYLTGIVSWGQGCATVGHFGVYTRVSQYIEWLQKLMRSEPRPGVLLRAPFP

[1] = molecular target: T2, Coagulation factor VII/tissue factor (Homo sapiens) (UniProt P08709+P13726); experiment: Anticoagulant potency in human plasma as measured by prothrombin time; type: functional, cell-free
Summary of the method: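 Clotting assay in human plasma on a coagulation analyzer run per manufacturer's instructions; concentration doubling prothrombin time reported.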

[2] = molecular target: T2, Coagulation factor VII/tissue factor (Homo sapiens); experiment: Selectivity for fVIIa/TF complex over fIIa; type: protein-complex assay
Summary of the method: (§1)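 Ki ratios; fXa and thrombin assays pH 7.4, fVIIa assay with 7 nM fVIIa, 11 nM relipidated tissue factor, 5 mM CaCl2 and substrate CH3SO2-D-CHA-But-Arg-pNA.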

[3] = molecular target: T2, Coagulation factor VII/tissue factor (Homo sapiens); experiment: Selectivity for fVIIa/TF complex over fXa; type: protein-complex assay; summary of the method: as §1
[4] = Plasma clearance in iv dosed Beagle dog; type: ADME, organism-based, Canis lupus familiaris
Summary of the method: (§2)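 Single IV dose to female C57BL/6 mice or male Sprague–Dawley rats, NZW rabbits, Beagle dogs, or baboons; plasma concentrations measured by LC/MS/MS.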

Baboon [5] = experiment: Inhibition of platelet deposition in baboon at 0.5 mg/kg, iv 1 hr post dose relative to control; type: functional; conditions: Papio, in Papio anubis
Summary of the method: (§3)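 Conscious non-anticoagulated baboons with chronic femoral arterio-venous shunt; single IV bolus, thrombogenic device inserted 5 min post dose. Device: 2 cm ePTFE graft (4 mm id) filled with relipidated tissue factor, flow 100 mL/min (shear 265/s), 60 min. Platelets: 111-In-labeled autologous, gamma camera every 5 min; fibrin: 125-I fibrinogen, graft counted after 30 days decay; PT monitored throughout; reduction vs saline control.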

Oryctolagus cuniculus = experiment: Volume of distribution in iv dosed New Zealand White rabbit; type: ADME, organism-based; conditions: in vivo; summary of the method: as §2
[6] = Mean residence time in iv dosed C57BL/6 mice; type: ADME, organism-based; conditions: C57BL/6, mouse, in vivo; summary of the method: as §2
Baboon [7] = experiment: Inhibition of fibrin deposition in baboon at 0.5 mg/kg, iv 1 hr post dose relative to control; type: functional; conditions: Papio, in Papio anubis; summary of the method: as §3
Baboon [8] = experiment: Inhibition of fibrin deposition in baboon at 0.1 mg/kg, iv 1 hr post dose relative to control; type: functional; conditions: Papio, in Papio anubis; summary of the method: as §3
Canis familiaris = experiment: Volume of distribution in iv dosed Beagle dog; type: ADME, organism-based, Canis lupus familiaris; conditions: in vivo; summary of the method: as §2
[9] = Mean residence time in iv dosed baboon; type: ADME, organism-based, Papio; conditions: in vivo; summary of the method: as §2
[10] = molecular target: T2, Coagulation factor VII/tissue factor (Homo sapiens); experiment: Anticoagulant potency in baboon as measured by prothrombin time at 0.1 mg/kg, iv 1 hr post dose; type: functional, organism-based; design: dose 0.1 mg/kg; conditions: Papio, target entry is the homologue from another species; summary of the method: as §3
CYP2C19 = CYP2C19 (Homo sapiens, UniProt P33261); experiment: Inhibition of CYP2C19 at 10 uM; type: ADME
Chain of CYP2C19 (P33261 whole entry): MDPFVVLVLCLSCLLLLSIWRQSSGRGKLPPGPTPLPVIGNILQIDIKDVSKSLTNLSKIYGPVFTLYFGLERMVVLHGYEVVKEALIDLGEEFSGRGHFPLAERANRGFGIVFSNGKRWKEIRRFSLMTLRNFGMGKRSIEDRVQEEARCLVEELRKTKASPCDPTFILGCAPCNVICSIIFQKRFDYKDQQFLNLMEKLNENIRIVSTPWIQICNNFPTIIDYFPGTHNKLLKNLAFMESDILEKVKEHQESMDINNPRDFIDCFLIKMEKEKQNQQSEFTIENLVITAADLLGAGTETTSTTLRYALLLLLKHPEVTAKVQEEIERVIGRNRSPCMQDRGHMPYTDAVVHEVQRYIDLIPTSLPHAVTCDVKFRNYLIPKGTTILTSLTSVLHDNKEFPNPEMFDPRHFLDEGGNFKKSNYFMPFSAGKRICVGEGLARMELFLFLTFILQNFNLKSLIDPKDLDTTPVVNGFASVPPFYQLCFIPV
Summary of the method: (§4)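 Five cytochrome P450 isozymes tested at 10 µM; percent inhibition.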

[11] = Plasma clearance in iv dosed Sprague-Dawley rat; type: ADME, organism-based; summary of the method: as §2
[12] = Mean residence time in iv dosed New Zealand White rabbit; type: ADME, organism-based, Oryctolagus cuniculus; conditions: in vivo; summary of the method: as §2
[13] = Mean residence time in iv dosed Beagle dog; type: ADME, organism-based, Canis lupus familiaris; conditions: in vivo; summary of the method: as §2
Mus musculus = experiment: Volume of distribution in iv dosed C57BL/6 mice; type: ADME, organism-based; conditions: in vivo; summary of the method: as §2
[14] = molecular target: T2, Coagulation factor VII/tissue factor (Homo sapiens); experiment: Anticoagulant potency in baboon as measured by prothrombin time at 0.5 mg/kg, iv 1 hr post dose; type: functional, organism-based; design: dose 0.5 mg/kg; conditions: Papio, target entry is the homologue from another species; summary of the method: as §3
[15] = Mean residence time in iv dosed Sprague-Dawley rat; type: ADME, organism-based; conditions: in vivo; summary of the method: as §2
CYP1A2 = molecular target: T3, CYP1A2 (Homo sapiens, UniProt P05177); experiment: Inhibition of CYP1A2 at 10 uM; type: ADME; summary of the method: as §4
T3 sequence (P05177 whole entry): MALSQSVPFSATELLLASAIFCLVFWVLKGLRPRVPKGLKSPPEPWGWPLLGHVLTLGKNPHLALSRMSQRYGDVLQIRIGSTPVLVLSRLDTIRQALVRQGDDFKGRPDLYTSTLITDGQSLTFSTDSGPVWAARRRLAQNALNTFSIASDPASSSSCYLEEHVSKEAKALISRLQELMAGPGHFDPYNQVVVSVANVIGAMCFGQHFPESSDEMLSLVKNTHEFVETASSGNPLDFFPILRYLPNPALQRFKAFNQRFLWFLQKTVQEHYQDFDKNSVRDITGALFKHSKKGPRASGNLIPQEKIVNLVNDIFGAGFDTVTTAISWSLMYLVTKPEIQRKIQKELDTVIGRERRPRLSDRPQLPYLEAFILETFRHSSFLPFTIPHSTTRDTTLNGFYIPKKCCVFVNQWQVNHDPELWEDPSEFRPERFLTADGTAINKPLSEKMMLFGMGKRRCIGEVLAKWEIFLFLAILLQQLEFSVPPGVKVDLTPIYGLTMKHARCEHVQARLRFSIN

[16] = Plasma clearance in iv dosed C57BL/6 mice; type: ADME, organism-based; conditions: C57BL/6, mouse; summary of the method: as §2
[17] = Plasma clearance in iv dosed baboon; type: ADME, organism-based, Papio; summary of the method: as §2
[18] = Plasma clearance in iv dosed New Zealand White rabbit; type: ADME, organism-based, Oryctolagus cuniculus; summary of the method: as §2
Rattus norvegicus = experiment: Volume of distribution in iv dosed Sprague-Dawley rat; type: ADME, organism-based; conditions: in vivo; summary of the method: as §2
[19] = molecular target: T2, Coagulation factor VII/tissue factor (Homo sapiens); experiment: Ratio of prothrombin time in baboon over prothrombin time in human
CYP3A4 = CYP3A4 (Homo sapiens, UniProt P08684); experiment: Inhibition of CYP3A4 at 10 uM; type: ADME; summary of the method: as §4
Chain of CYP3A4 (P08684 whole entry): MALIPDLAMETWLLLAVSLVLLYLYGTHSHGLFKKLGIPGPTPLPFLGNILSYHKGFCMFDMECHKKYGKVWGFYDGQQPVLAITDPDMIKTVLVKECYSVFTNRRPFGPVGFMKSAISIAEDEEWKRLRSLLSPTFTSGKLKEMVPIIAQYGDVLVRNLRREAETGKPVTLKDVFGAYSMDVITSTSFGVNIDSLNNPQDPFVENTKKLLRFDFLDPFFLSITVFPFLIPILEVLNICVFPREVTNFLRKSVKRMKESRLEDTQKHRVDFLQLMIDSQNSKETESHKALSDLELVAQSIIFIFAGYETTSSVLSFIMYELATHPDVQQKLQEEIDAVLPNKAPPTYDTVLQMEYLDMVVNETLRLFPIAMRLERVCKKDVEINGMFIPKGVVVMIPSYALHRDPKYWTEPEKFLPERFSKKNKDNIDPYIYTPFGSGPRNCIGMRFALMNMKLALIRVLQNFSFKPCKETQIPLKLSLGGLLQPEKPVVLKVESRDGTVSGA

Baboon [20] = experiment: Volume of distribution in iv dosed baboon; type: ADME, organism-based, Papio; conditions: in vivo; summary of the method: as §2
CYP2D6 = CYP2D6 (Homo sapiens, UniProt P10635); experiment: Inhibition of CYP2D6 at 10 uM; type: ADME; summary of the method: as §4
Chain of CYP2D6 (P10635 whole entry): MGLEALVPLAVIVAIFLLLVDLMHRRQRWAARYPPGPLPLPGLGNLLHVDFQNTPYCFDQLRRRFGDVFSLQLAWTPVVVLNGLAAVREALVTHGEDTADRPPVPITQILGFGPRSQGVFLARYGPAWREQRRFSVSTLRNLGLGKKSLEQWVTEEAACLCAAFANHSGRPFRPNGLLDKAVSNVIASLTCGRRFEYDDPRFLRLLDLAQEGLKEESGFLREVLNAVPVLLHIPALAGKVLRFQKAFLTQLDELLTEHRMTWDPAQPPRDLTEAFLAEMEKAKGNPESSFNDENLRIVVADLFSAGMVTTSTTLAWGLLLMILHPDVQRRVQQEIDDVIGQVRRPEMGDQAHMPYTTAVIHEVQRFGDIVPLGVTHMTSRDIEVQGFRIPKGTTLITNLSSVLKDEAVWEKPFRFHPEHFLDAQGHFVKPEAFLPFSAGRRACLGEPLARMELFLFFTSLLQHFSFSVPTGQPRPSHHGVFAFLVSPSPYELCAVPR

Baboon [21] = experiment: Inhibition of platelet deposition in baboon at 0.03 mg/kg, iv 1 hr post dose relative to control; type: functional; conditions: Papio, in Papio anubis; summary of the method: as §3
[22] = molecular target: T2, Coagulation factor VII/tissue factor (Homo sapiens); experiment: Anticoagulant potency in baboon as measured by prothrombin time at 0.03 mg/kg, iv 1 hr post dose; type: functional, organism-based; design: dose 0.03 mg/kg; conditions: Papio, target entry is the homologue from another species; summary of the method: as §3
Baboon [23] = experiment: Effect on reduction of platelet deposition in iv dosed baboon after 60 mins; type: functional, organism-based; conditions: Papio, 1 h
Summary of the method: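 Sigmoid Emax model fitted to dose (mg/kg) versus percent inhibition of platelet deposition relative to control at 60 min post IV bolus in the baboon A-V shunt model; ED50 is the dose producing 50% of maximum effect.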

Baboon [24] = experiment: Inhibition of platelet deposition in baboon at 0.1 mg/kg, iv 1 hr post dose relative to control; type: functional; conditions: Papio, in Papio anubis; summary of the method: as §3
Baboon [25] = experiment: Inhibition of fibrin deposition in baboon at 0.03 mg/kg, iv 1 hr post dose relative to control; type: functional; conditions: Papio, in Papio anubis; summary of the method: as §3
CYP2C9 = CYP2C9 (Homo sapiens, UniProt P11712); experiment: Inhibition of CYP2C9 at 10 uM; type: ADME; summary of the method: as §4
Chain of CYP2C9 (P11712 whole entry): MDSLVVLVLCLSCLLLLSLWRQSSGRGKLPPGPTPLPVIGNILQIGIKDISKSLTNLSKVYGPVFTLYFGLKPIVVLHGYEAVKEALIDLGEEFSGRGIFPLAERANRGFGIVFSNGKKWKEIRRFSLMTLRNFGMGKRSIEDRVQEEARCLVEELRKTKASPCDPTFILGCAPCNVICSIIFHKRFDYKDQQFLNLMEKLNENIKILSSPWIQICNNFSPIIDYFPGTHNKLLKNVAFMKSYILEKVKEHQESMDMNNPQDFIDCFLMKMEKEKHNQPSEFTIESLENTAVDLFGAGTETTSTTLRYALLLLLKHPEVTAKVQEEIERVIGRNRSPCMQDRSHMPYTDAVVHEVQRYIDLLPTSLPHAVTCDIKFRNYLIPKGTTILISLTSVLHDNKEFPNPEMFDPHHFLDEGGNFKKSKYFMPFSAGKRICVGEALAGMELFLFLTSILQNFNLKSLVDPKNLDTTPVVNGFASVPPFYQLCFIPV

[26] = molecular target: T2, Coagulation factor VII/tissue factor (Homo sapiens); experiment: Anticoagulant potency in human plasma as measured by activated partial thromboplastin time

Compound: N=C(N)c1ccc2[nH]c(-c3cc(C(CC(=O)O)C(=O)O)cc(-c4cc(CN)ccc4O)c3O)nc2c1 (configuration not stated)
2PT [1]: 2.9 µM
Ratio Ki [2]: 4200
Ratio Ki [3]: 510
Ki (Coagulation factor VII): 35 nM

Compound: N=C(N)c1ccc2[nH]c(-c3cc(C(CC(=O)O)C(=O)O)cc(-c4cc(NC(N)=O)ccc4O)c3O)nc2c1 (configuration not stated)
2PT [1]: 4.9 µM
Ratio Ki [2]: 3400
Ratio Ki [3]: 270
Ki (Coagulation factor VII): 44 nM

Compound: N=C(N)c1ccc2[nH]c(-c3cc(C(CC(=O)O)C(=O)O)cc(-c4cc(F)ccc4O)c3O)nc2c1 (configuration not stated)
2PT [1]: 10.2 µM
Ratio Ki [2]: 55500
Ratio Ki [3]: 1800

Compound: N=C(N)c1ccc2[nH]c(-c3cc(C(CC(=O)O)C(=O)O)cc(-c4cc(CCC(=O)O)ccc4O)c3O)nc2c1 (configuration not stated)
2PT [1]: 5.4 µM
Ratio Ki [2]: 11500
Ratio Ki [3]: 350
Ki (Coagulation factor VII): 13 nM

Compound: N=C(N)c1ccc2[nH]c(-c3cc(C(CC(=O)O)C(=O)O)cc(-c4cc(C(N)=O)ccc4O)c3O)nc2c1 (configuration not stated)
2PT [1]: 3.6 µM
Ratio Ki [2]: 10700
Ratio Ki [3]: 1100
Ki (Coagulation factor VII): 14 nM

Continued, in another order:

Ki (Coagulation factor VII): 12 nM
Compound: N=C(N)c1ccc2nc(-c3cc(C(CC(=O)O)C(=O)O)cc(-c4cc(CC(N)=O)ccc4O)c3O)[nH]c2c1 (configuration not stated)

Ki (Coagulation factor VII): 12 nM
Compound: N=C(N)c1ccc2nc(-c3cc(C(CC(=O)O)C(=O)O)cc(-c4cc(CC(=O)O)ccc4O)c3O)[nH]c2c1 (configuration not stated)

2PT [1]: 8.2 µM
Ratio Ki [2]: 3500
Ratio Ki [3]: 300
Ki (Coagulation factor VII): 43 nM
Compound: N=C(N)c1ccc2[nH]c(-c3cc(C(CC(=O)O)C(=O)O)cc(-c4cc(C(=O)O)ccc4O)c3O)nc2c1 (configuration not stated)

2PT [1]: 6.4 µM
Ratio Ki [2]: 12500
Ratio Ki [3]: 280
Compound: N=C(N)c1ccc2[nH]c(-c3cc(C(CC(=O)O)C(=O)O)cc(-c4cc(CC(N)=O)ccc4O)c3O)nc2c1 (configuration not stated)

clearance [4]: 30.5 mL/min
Vdss (Oryctolagus cuniculus): 1080 mL
MRT [6]: 0.392 h
Vdss (Canis familiaris): 6750 mL
MRT [9]: 3.87 h
PT [10]: 11.3 s
Ratio Ki [2]: > 100000
inhibition at 10 µM (CYP2C19): < 40%
clearance [11]: 0.81 mL/min
MRT [12]: 3.03 h
MRT [13]: 3.73 h
Ratio Ki [3]: 3600
Vdss (Mus musculus): 2.43 mL
PT [14]: 11.6 s
MRT [15]: 1.15 h
inhibition at 10 µM (CYP1A2): < 40%
clearance [16]: 0.103 mL/min
clearance [17]: 26.5 mL/min
clearance [18]: 6.1 mL/min
Vdss (Rattus norvegicus): 55.2 mL
Ratio [19]: 1.05
inhibition at 10 µM (CYP3A4): < 40%
Vdss (Baboon [20]): 5854 mL
inhibition at 10 µM (CYP2D6): < 40%
PT [22]: 11.3 s
EC50 (Baboon [23]): 170 nM
inhibition at 10 µM (CYP2C9): < 40%
2aPTT [26]: 0.8 µM
Compound: N=C(N)c1ccc2[nH]c(-c3cc(C(CC(=O)O)C(=O)O)cc(-c4cc(CNC(N)=O)ccc4O)c3O)nc2c1 (configuration not stated)
inhibition in vivo at 0.5 mg/kg (Baboon [5]): 87%
inhibition in vivo at 0.5 mg/kg (Baboon [7]): 86%
inhibition in vivo at 0.1 mg/kg (Baboon [8]): 64%
inhibition in vivo at 0.03 mg/kg (Baboon [21]): 14%
ED50 (Baboon [23]; in Papio anubis, iv): 0.06 mg/kg
Emax (Baboon [23]; in Papio anubis, iv): 99%
inhibition in vivo at 0.1 mg/kg (Baboon [24]): 61%
inhibition in vivo at 0.03 mg/kg (Baboon [25]): 20%

2PT [1]: 6.2 µM
Ratio Ki [2]: 12500
Ratio Ki [3]: 125
Compound: N=C(N)c1ccc2[nH]c(-c3cc(C(CC(=O)O)C(=O)O)cc(-c4cc(CC(=O)O)ccc4O)c3O)nc2c1 (configuration not stated)
